Consider five compounds from article PMC5357606 (Journal of the American Chemical Society, 2017).

The MIC is the smallest concentration in the dilution series that meets the test's criterion for growth inhibition. The term kon denotes a measure of how fast the partners come together.

The structures appear in SMILES notation. Like-named read-outs stand apart in the source and are kept apart here.

Test [1] concerns the target T1, InhA (Mycobacterium tuberculosis, UniProt P9WGR1). The experiment in a line: [32P]-NAD+ direct dissociation kinetics. It is filed as binding. The settings on record: 32P-NAD+ direct dissociation method. The procedure, abridged: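 InhA expressed in E. coli BL21(DE3) pLysS and purified by Ni2+-NTA and size exclusion. Ternary complex formed with 15 μM InhA, 20 μM NAD+ plus [32P]-NAD+, and 200 μM inhibitor in 30 mM PIPES pH 6.8, 150 mM NaCl, 1 mM EDTA. Spin column removed free ligand; rapid dilution into buffer started dissociation. Timed aliquots ultrafiltered (10 kDa). Run at 20 °C, or 25 °C for two compounds. kon,overall from koff via Equation 5.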

Test [2] addresses T1, InhA. The experiment in a line: Progress curve analysis of InhA inhibition. It is filed as biochemical. The settings on record: for k5: EI to EI*; for k6: EI* to EI; for tR: residence time from progress curve analysis; for kon, overall: (k5+k6)/Ki^app.
Test [3] concerns the target T1, InhA. In words: Second-harmonic generation. Format: binding. The settings on record: 10 μM compound.
A further test deals with M. tuberculosis. In words: MIC determination, microplate Alamar Blue assay. It is filed as cell-based. The settings on record: 37 °C, 6 days + 24 h. A general note: The colour change of resazurin is a common sign of viable cells or microbes.
Setting [4] is: 20 °C, calculated from Ki^app, Ki^*app, k6.
The mark [5] stands for this setting: read-out: Ki^*app, 20 °C, final EI* complex.
[6] abbreviates: read-out: Ki^app, 20 °C, initial EI complex.

T1 sequence (P9WGR1 whole entry, looked up): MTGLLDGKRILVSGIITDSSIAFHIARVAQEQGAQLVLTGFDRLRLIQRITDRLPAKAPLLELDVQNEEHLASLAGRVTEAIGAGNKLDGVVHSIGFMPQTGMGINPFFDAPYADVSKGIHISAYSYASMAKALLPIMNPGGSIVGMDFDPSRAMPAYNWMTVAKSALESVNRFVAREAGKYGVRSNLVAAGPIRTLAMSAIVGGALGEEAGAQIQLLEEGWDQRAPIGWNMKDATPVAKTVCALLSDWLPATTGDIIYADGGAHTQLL

In turn, `Cc1ccccc1Oc1ccc(Cn2cc(-c3ccccc3)nn2)cc1O` [PT163] returned a tR direct dissociation on InhA [1] (25 °C) of 114 ± 18 min. Also, on InhA [2] (25 °C, calculated), the k5 is 3.20 min⁻¹. Further, at InhA [2] (25 °C), the k6 was found to be 0.0092 ± 0.002 min⁻¹ and the tR is 113 ± 28 min.
Take `CCCCCCc1ccc(Oc2ccccc2C#N)c(O)c1` [PT119]: the “time course of SHG conformational change” value on InhA [3] (30-min time course) is listed as “require a longer time to reach a plateau compared to PT155”. For the same compound, at InhA [3] (30 min after addition, His-tagged InhA, N = 4, mean ± SE), the “increase in SHG intensity” value is 13.1± 0.8%. Moreover, the MIC with M. tuberculosis was found to be 2.5 µg/mL. At InhA [1] (20 °C), this compound had a tR direct dissociation of 47 ± 4 min. Moreover, on InhA [2] (20 °C), the “kon, overall” value was determined as 8330 M⁻¹ s⁻¹; the k6 was 0.020 ± 0.0040 min⁻¹; the tR worked out at 50 ± 0.4 min. For the same compound, the k5 at InhA [2] (setting [4]) was 5.0 min⁻¹. The Ki on InhA [2] (setting [5]) was determined as 40 ± 1 nM. Moreover, the Ki at InhA [2] (setting [6]) worked out at 10000 ± 2000 nM.
Regarding `CCCCCCc1ccc(Oc2ccccc2C)c(O)c1` [PT70], the minimum inhibitory concentration (MIC) in the test with M. tuberculosis came to 3.13 µg/mL. In addition, at InhA [1] (20 °C), the tR direct dissociation stood at 40 ± 4 min. For the same compound, on InhA [2] (20 °C), the “kon, overall” value was determined as 20000 M⁻¹ s⁻¹; the k6 stood at 0.036 ± 0.010 min⁻¹; the tR was found to be 30 ± 7 min. Further, on InhA [2] (setting [4]), the k5 is 0.23 min⁻¹. Besides, the Ki on InhA [2] (setting [5]) is 29 ± 4 nM. Besides, the Ki at InhA [2] (setting [6]) is 210 ± 34 nM.
Regarding `CCCCCCc1ccc(Oc2ccccc2F)c(O)c1` [PT113], the tR direct dissociation at InhA [1] (20 °C) was 31 ± 5 min. For the same compound, the k5 on InhA [2] (setting [4]) was 0.18 min⁻¹. On InhA [2] (20 °C), this compound registered a k6 of 0.026 ± 0.004 min⁻¹ and a tR of 38 ± 5 min. The same compound yielded a Ki at InhA [2] (Ki^*app, 20 °C, final EI* complex) of 27 ± 1 nM. On InhA [2] (Ki^app, 20 °C, initial EI complex), this compound registered a Ki of 220 ± 6 nM. For the same compound, the kon at InhA [2] (read-out: kon, overall) is 16000 M⁻¹ s⁻¹.
For the compound `CCCCCCc1ccc(Oc2ccccc2Cl)c(O)c1` [PT91], in the test on M. tuberculosis, the MIC is 1.56 µg/mL. In addition, the tR direct dissociation on InhA [1] (20 °C) came to 148 ± 13 min. In addition, on InhA [2] (20 °C), the “kon, overall” value was determined as 41700 M⁻¹ s⁻¹; the k6 was 0.013 ± 0.005 min⁻¹; the tR was 90 ± 37 min. Further, the k5 on InhA [2] (setting [4]) was 0.12 min⁻¹. For the same compound, the Ki at InhA [2] (setting [5]) was determined as 5 ± 2 nM. Besides, the Ki at InhA [2] (setting [6]) came out at 52 ± 25 nM.
